The results in this text go back to ChEMBL document CHEMBL1122016, “Aminotetralins as narcotic antagonists. 2. Synthesis and opiate-related activity of 1-phenyl-3-aminotetralins” (1982).

The ED50 is the dose at which the effect has come halfway, by size or by number of responders. What is called inhibition in vivo is the percentage by which the read-out fell short of the control.

For assay [1], the species on record is Mus musculus. The assay is described as follows: activity in the mouse hotplate procedure. Type of assay: functional.
For assay [2], the system named is Mus musculus. The assay is described as follows: The ability to reverse an ED50 dose of morphine when tested in mice by the tail-flick procedure at the dose of 1 mg/kg (s.c.) value expressed as narcotic-antagonistic activity. Type of assay: functional. The method in brief: (§1)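 Mouse tail-flick antagonism assay: test agents given subcutaneously as hydrochloride salts of racemic mixtures, each at 30, 10, 3 and 1 mg/kg, against a subcutaneous ED50 dose of morphine. The read-out is percent inhibition, meaning reversal, of the morphine tail-flick response. Testing was performed by an outside laboratory (NIDA).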

The subject of assay [3] is Mus musculus. Put plainly: The ability to reverse an ED50 dose of morphine when tested in mice by the tail-flick procedure at the dose of 30 mg/kg (s.c.) value expressed as narcotic-antagonistic activity. In kind it is functional. The gist of the method: as §1
The subject of assay [4] is Mus musculus. The assay is described as follows: The ability to reverse an ED50 dose of morphine when tested in mice by the tail-flick procedure at the dose of 10 mg/kg (s.c.) value expressed as narcotic-antagonistic activity. In kind it is functional. The gist of the method:
as §1

The subject of assay [5] is Mus musculus. The assay is described as follows: The ability to reverse an ED50 dose of morphine when tested in mice by the tail-flick procedure at the dose of 3 mg/kg (s.c.) value expressed as narcotic-antagonistic activity. Type of assay: functional. The method in brief: as §1
The test system of assay [6] is Mus musculus. Put plainly: The Narcotic-antagonistic activity the ability to reverse an ED50 dose of morphine when tested in mice by the tail-flick procedure at the dose of 1 mg/kg (s.c.). Type of assay: functional. The note with it: sc. The gist of the method: as §1
The test system of assay [7] is Mus musculus. Put plainly: The Narcotic-antagonistic activity the ability to reverse an ED50 dose of morphine when tested in mice by the tail-flick procedure at the dose of 3 mg/kg (s.c.). In kind it is functional. The note with it: sc. The method in brief: as §1
Assay [8] has as its system Mus musculus. Put plainly: The Narcotic-antagonistic activity the ability to reverse an ED50 dose of morphine when tested in mice by the tail-flick procedure at the dose of 30 mg/kg (s.c.). Type of assay: functional. The note with it: sc. The gist of the method:
as §1

The test system of the next assay is Monkey. The assay is described as follows: Compound was tested for signs of opiate abstinence at 5 mg/kg dose in monkeys; No effect. In kind it is functional, organism-based. More on the design: dose 5 mg/kg. The note with it: Cercopithecidae.
For assay [9], the system named is Mus musculus. Put plainly: The Narcotic-antagonistic activity the ability to reverse an ED50 dose of morphine when tested in mice by the tail-flick procedure at the dose of 10 mg/kg (s.c.). Type of assay: functional. The note with it: sc. The method in brief:
as §1

Calls of active or inactive are those of the source. The calls are words filed in the database; no cut-off is given here.

In the case of `COc1ccc2c3c1O[C@H]1[C@@H](O)C=C[C@H]4[C@@H](C2)N(C)CC[C@@]341.O=S(=O)(O)O`, the ED50 in the assay listed under Mus musculus [1] amounted to 7.5 mg/kg.

As for `CN1CC[C@]23c4c5ccc(O)c4O[C@H]2[C@@H](O)C=C[C@H]3[C@H]1C5.CN1CC[C@]23c4c5ccc(O)c4O[C@H]2[C@@H](O)C=C[C@H]3[C@H]1C5.O=S(=O)(O)O`, in the assay filed under Mus musculus [1], the ED50 stood at 1.2 mg/kg.

On to `C=CCN1CC[C@]23c4c5ccc(O)c4O[C@H]2C(=O)CC[C@@]3(O)[C@H]1C5.Cl` [NALOXONE HYDROCHLORIDE], for which the AD50 in the assay with Mus musculus [2], with Mus musculus [3], in the assay on Mus musculus [4] and in the assay on Mus musculus [5] was 0.031 mg/kg in each case.

In the assay filed under Mus musculus [1], `CN(CC1CC1)C1C=C(c2ccccc2)c2ccccc2C1` (stereo unspecified) gave an ED50 greater than 50 mg/kg.

As to `CN(CC1CC1)[C@@H]1Cc2ccccc2[C@H](c2ccccc2)C1`, the 50% effect level in the assay listed under Mus musculus [1] (ED50) was put at a dose of 6.3 mg/kg. In the assay on Mus musculus [6], the inhibition in vivo at 1 mg/kg stood at 75%. The compound further returned an inhibition in vivo at 3 mg/kg with Mus musculus [7] of 100%.

`CN(CC1CC1)[C@@H]1Cc2ccccc2[C@@H](c2ccccc2)C1` had an inhibition in vivo at 30 mg/kg in the assay on Mus musculus [8] of 0%. The result in the assay with Monkey was inactive. This compound came in with an ED50 in the assay listed under Mus musculus [1] of 9.1 mg/kg. In the assay with Mus musculus [6], this compound registered an inhibition in vivo at 1 mg/kg of 60%. In the assay on Mus musculus [9], this compound yielded an inhibition in vivo at 10 mg/kg of 54%. This compound also yielded an inhibition in vivo at 3 mg/kg with Mus musculus [7] of 100%.
